Source: ChEMBL document CHEMBL1821697, “Design and synthesis of brain penetrant selective JNK inhibitors with improved pharmacokinetic properties for the prevention of neurodegeneration” (Bioorg Med Chem Lett, 2011)

Tests used:
[1] = Oxidative metabolic stability in mouse liver microsomes assessed as compound remaining at 1 uM after 30 mins; assay type: ADME, Microsome; conditions: read-out: Stability
In short: (§1)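 Test compound was incubated with mouse, rat or human liver microsomes for 30 min. The read-out is percent of parent compound remaining.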

[2] = Half life in rat at 1 mg/kg, iv; assay type: ADME, organism-based; parameters: dose 1 mg/kg, route intravenous; conditions: in vivo
In short: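 Rats were given a single intravenous dose of 1 mg/kg. Half-life is reported in min, together with clearance (mL/h/kg).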

[3] = molecular target: Mitogen-activated protein kinase 8 (Homo sapiens, UniProt P45983); assay: Inhibition of recombinant JNK1 using ser73 of c-jun as substrate preincubated for 15 mins measured after 60 mins by TR-FRET assay
Mitogen-activated protein kinase 8, sequence (P45983 whole entry): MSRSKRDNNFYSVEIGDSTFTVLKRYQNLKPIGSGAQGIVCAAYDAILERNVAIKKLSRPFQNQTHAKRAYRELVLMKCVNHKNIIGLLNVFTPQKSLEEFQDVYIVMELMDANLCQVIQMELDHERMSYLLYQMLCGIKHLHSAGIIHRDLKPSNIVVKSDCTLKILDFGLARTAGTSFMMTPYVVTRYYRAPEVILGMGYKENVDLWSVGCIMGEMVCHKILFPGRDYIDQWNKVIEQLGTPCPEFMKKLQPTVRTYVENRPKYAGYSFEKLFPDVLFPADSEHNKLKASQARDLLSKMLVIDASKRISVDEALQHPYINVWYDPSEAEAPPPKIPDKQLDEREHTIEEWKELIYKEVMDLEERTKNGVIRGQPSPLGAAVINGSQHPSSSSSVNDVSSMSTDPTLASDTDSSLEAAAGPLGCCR
In short: (§2)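 Recombinant JNK enzyme assay run at 10 µM ATP. IC50 values are means of at least three experiments.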

Rattus norvegicus [4] = assay: Oral bioavailability in rat at 2 mg/kg; assay type: ADME, organism-based; conditions: in vivo
In short: (§3)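 Rats received an oral dose of 2 mg/kg. Plasma AUC is reported in nmol h/mL. Oral bioavailability (F%) was calculated against a 1 mg/kg intravenous dose.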

[5] = Oxidative metabolic stability in human liver microsomes assessed as compound remaining at 1 uM after 30 mins; assay type: ADME, Microsome; conditions: read-out: Stability; in short: as §1
[6] = molecular target: T1, Mitogen-activated protein kinase 1 (Homo sapiens, UniProt P28482); assay: Inhibition of recombinant ERK2 using Ser383 of Elk-1 as substrate preincubated for 15 mins measured after 60 mins by TR-FRET assay
T1 sequence (P28482 whole entry): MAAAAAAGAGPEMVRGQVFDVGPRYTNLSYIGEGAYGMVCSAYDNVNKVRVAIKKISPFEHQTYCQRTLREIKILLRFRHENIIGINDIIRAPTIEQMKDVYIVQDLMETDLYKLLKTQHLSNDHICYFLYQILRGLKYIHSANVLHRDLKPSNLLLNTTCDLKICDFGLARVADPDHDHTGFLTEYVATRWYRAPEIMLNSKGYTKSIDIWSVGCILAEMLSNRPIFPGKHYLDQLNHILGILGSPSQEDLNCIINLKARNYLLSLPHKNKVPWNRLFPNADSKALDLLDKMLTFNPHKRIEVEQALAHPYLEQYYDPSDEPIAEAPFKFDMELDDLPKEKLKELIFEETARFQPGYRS

[7] = Apparent permeability from apical to basolateral side of MDCK2 cells at 5 uM after 120 mins by LC/MS/MS method; assay type: ADME, cell-based, Canis lupus familiaris, MDCK-II; conditions: dog, MDCK
MDR1 = assay: Efflux ratio of permeability across MDCK2 expressing MDR1 at 5 uM after 120 mins by LC/MS/MS method; assay type: ADME, Canis lupus familiaris, MDCK-II; conditions: dog, MDCK-MDR1
[8] = Oxidative metabolic stability in rat liver microsomes assessed as compound remaining at 1 uM after 30 mins; assay type: ADME, Microsome; conditions: read-out: Stability; in short: as §1
[9] = molecular target: Mitogen-activated protein kinase 9 (Homo sapiens, UniProt P45984); assay: Inhibition of recombinant JNK2 using ser73 of c-jun as substrate preincubated for 15 mins measured after 60 mins by TR-FRET assay; in short: as §2
Mitogen-activated protein kinase 9, sequence (P45984 whole entry): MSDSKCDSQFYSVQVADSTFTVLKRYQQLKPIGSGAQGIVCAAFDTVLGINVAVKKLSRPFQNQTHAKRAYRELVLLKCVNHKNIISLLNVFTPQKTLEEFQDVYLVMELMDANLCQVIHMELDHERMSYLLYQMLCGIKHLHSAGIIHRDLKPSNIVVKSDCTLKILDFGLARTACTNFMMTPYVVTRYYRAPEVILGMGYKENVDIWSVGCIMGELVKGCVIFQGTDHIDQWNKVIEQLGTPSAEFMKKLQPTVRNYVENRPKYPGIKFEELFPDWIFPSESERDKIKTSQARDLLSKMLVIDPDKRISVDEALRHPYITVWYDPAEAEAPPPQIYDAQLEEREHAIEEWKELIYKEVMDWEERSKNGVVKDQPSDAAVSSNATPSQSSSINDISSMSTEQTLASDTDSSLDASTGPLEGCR

[10] = molecular target: Mitogen-activated protein kinase 14 (Homo sapiens, UniProt Q16539); assay: Inhibition of recombinant p38alpha Thr69/71 of ATF-2 as substrate preincubated for 15 mins measured after 60 mins by TR-FRET assay
Mitogen-activated protein kinase 14, sequence (Q16539 whole entry): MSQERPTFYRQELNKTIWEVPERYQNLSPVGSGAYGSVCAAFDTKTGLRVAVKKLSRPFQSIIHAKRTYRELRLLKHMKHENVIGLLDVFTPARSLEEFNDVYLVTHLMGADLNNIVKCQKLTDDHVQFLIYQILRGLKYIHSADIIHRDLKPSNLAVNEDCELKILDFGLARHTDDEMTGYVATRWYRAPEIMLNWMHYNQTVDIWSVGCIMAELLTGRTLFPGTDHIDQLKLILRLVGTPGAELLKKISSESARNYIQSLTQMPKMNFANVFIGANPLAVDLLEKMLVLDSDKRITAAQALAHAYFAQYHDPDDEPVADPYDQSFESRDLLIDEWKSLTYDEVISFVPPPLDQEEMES

[11] = Ratio of drug level in brain to plasma in mouse at 1 mg/kg, iv; assay type: ADME, organism-based; parameters: dose 1 mg/kg, route intravenous; conditions: read-out: BPR
In short: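 Single intravenous dose of 1 mg/kg in mice. Brain exposure was reported as brain AUC (ng h/mL), together with the brain-to-plasma ratio.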

Rattus norvegicus [12] = assay: AUC in rat at 2 mg/kg, po; assay type: ADME, organism-based, Plasma; parameters: dose 2 mg/kg, route oral; conditions: in vivo; in short: as §3
[13] = AUC in mouse brain at 1 mg/kg, iv; assay type: ADME, organism-based; parameters: dose 1 mg/kg, route intravenous
In short: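 Mice were dosed intravenously at 1 mg/kg. Brain exposure was expressed as AUC (ng h/mL) alongside the brain/plasma ratio.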

[14] = molecular target: T2, Mitogen-activated protein kinase 10 (Homo sapiens, UniProt P53779); assay: Inhibition of recombinant JNK3 using ser73 of c-jun as substrate preincubated for 15 mins measured after 60 mins by TR-FRET assay; in short: as §2
T2 sequence (P53779 whole entry): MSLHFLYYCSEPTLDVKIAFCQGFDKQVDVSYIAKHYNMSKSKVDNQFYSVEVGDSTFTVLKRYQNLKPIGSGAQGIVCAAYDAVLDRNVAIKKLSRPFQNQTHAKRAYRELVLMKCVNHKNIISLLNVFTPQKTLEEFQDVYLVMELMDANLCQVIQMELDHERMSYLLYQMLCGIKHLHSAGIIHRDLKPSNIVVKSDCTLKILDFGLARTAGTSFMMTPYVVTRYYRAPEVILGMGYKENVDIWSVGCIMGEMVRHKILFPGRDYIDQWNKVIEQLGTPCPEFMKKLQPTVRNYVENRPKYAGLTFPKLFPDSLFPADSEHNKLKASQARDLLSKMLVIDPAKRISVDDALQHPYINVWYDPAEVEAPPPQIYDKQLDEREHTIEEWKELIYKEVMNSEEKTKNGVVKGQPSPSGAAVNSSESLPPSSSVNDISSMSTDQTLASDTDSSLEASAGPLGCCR

[15] = Solubility of the compound in Hank's buffered salt solution at 20 mM at pH 7.4 after 1 hr; assay type: physicochemical
[16] = system: RAF proto-oncogene serine/threonine-protein kinase (Homo sapiens), P04049 [Y340D,Y341D]; assay: Inhibition of c-Raf Y340D Y341D mutant at 10 uM using 100 uM of ATP
[17] = molecular target: Dual specificity protein kinase CLK1 (Homo sapiens) (UniProt P49759); assay: Inhibition of CLK1 at 10 uM
[18] = molecular target: Tyrosine-protein kinase ABL1 (Homo sapiens) (UniProt P00519); assay: Inhibition of Abl1 at 10 uM
[19] = molecular target: Rho-associated protein kinase 2 (Homo sapiens) (UniProt O75116); assay: Inhibition of ROCK2 at 10 uM
[20] = molecular target: Leucine-rich repeat serine/threonine-protein kinase 2 (Homo sapiens) (UniProt Q5S007); assay: Inhibition of LRRK2 at 10 uM
[21] = molecular target: Serine/threonine-protein kinase Chk1 (Homo sapiens) (UniProt O14757); assay: Inhibition of CHEK1 at 10 uM
[22] = molecular target: Aurora kinase A (Homo sapiens) (UniProt O14965); assay: Inhibition of AURKA at 10 uM
[23] = molecular target: Dual specificity tyrosine-phosphorylation-regulated kinase 1B (Homo sapiens) (UniProt Q9Y463); assay: Inhibition of DYRK1B at 10 uM
Dual specificity tyrosine-phosphorylation-regulated kinase 1B (Homo sapiens), sequence (Q9Y463 whole entry, looked up): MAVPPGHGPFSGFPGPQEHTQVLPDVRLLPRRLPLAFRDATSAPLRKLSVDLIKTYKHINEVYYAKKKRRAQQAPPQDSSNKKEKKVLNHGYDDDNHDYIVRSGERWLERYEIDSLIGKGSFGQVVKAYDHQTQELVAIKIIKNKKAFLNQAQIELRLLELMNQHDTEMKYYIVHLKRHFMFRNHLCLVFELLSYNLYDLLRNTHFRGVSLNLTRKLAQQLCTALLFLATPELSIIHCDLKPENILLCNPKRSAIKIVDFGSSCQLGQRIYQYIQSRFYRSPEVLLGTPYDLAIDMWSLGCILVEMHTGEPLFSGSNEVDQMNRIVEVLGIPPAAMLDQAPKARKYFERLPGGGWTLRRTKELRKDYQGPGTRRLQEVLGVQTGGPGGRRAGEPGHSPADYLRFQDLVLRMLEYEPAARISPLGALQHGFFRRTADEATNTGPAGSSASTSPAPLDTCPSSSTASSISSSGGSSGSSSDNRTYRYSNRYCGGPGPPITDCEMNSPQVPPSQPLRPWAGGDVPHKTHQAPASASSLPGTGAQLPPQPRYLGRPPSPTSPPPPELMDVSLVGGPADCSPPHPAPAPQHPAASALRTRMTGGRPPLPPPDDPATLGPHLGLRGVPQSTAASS

[24] = molecular target: Cyclin-dependent kinase 5/CDK5 activator 1 (Homo sapiens) (UniProt Q00535+Q15078); assay: Inhibition of CDK5/P25 at 10 uM; assay type: protein-complex assay
Cortical neurone = assay: Neuroprotective activity in human cerebral cortical neurons assessed as reversal of amyloid beta-induced neuronal damage after 2 to 3 days; assay type: functional
In short: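 Human cortical neurons were exposed to amyloid-β in a neurotoxicity assay. Neuroprotection by the inhibitor was expressed as an EC50.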

[25] = molecular target: cAMP-dependent protein kinase catalytic subunit alpha (Homo sapiens) (UniProt P17612); assay: Inhibition of PRKACA at 10 uM
[26] = molecular target: Serine/threonine-protein kinase PLK3 (Homo sapiens) (UniProt Q9H4B4); assay: Inhibition of PLK3 at 10 uM
[27] = molecular target: Serine/threonine-protein kinase 3 (Homo sapiens) (UniProt Q13188); assay: Inhibition of STK3 at 10 uM
Serine/threonine-protein kinase 3 (Homo sapiens), sequence (Q13188 whole entry): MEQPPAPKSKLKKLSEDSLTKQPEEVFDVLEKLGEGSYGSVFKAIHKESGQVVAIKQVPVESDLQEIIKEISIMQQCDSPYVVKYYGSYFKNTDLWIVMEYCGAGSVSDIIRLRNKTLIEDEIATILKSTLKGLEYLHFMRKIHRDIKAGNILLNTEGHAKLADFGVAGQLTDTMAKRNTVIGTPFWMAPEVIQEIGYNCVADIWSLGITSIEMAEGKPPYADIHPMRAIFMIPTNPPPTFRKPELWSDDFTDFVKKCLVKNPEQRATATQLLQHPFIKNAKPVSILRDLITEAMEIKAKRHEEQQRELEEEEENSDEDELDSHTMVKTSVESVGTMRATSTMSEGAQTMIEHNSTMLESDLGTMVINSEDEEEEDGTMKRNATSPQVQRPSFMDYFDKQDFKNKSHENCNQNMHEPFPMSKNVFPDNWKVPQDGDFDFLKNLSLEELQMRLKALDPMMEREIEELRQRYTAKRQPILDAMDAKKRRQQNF

[28] = molecular target: Tyrosine-protein kinase SYK (Homo sapiens) (UniProt P43405); assay: Inhibition of SYK at 10 uM
[29] = molecular target: Platelet-derived growth factor receptor alpha (Homo sapiens) (UniProt P16234); assay: Inhibition of PDGFRA at 10 uM
[30] = molecular target: Receptor tyrosine-protein kinase erbB-4 (Homo sapiens) (UniProt Q15303); assay: Inhibition of ERBB4 at 10 uM
[31] = molecular target: Tyrosine-protein kinase Lck (Homo sapiens) (UniProt P06239); assay: Inhibition of LCK at 10 uM
Tyrosine-protein kinase Lck (Homo sapiens), sequence (P06239 2-509 limits assumed): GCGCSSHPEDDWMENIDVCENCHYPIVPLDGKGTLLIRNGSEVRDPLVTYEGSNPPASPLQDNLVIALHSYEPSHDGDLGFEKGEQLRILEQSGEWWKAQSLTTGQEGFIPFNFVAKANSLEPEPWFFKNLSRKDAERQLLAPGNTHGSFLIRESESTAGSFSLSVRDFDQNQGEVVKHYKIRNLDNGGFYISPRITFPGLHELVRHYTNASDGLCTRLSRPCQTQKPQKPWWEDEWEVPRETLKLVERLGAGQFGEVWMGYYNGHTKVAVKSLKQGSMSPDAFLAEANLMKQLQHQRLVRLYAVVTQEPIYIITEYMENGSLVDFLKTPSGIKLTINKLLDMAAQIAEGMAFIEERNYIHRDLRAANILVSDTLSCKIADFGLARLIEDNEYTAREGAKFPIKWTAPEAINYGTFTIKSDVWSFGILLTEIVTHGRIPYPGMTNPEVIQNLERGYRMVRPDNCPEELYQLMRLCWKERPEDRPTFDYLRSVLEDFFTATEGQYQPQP

[32] = molecular target: Calcium/calmodulin-dependent protein kinase type II subunit alpha (Homo sapiens) (UniProt Q9UQM7); assay: Inhibition of CAMK2A at 10 uM
Calcium/calmodulin-dependent protein kinase type II subunit alpha (Homo sapiens), sequence (Q9UQM7 whole entry): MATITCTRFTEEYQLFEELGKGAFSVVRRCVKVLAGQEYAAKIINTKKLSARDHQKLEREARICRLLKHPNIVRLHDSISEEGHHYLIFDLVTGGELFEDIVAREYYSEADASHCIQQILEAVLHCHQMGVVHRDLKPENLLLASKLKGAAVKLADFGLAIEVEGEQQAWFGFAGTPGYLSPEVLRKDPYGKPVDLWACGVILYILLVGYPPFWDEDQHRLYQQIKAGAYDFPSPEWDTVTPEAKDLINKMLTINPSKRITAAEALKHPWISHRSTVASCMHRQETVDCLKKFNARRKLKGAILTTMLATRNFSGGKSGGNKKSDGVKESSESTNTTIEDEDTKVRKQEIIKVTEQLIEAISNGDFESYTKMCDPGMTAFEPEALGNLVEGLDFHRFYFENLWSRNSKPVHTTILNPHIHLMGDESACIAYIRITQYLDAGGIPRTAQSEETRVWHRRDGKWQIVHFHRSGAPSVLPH

[33] = molecular target: T2, Mitogen-activated protein kinase 10; assay: Inhibition of JNK3 at 10 uM using 100 uM of ATP
[34] = molecular target: Glycogen synthase kinase-3 beta (Homo sapiens) (UniProt P49841); assay: Inhibition of GSK3-beta at 10 uM
[35] = molecular target: PI3-kinase p110-alpha/p85-alpha (Homo sapiens) (UniProt P27986+P42336); assay: Inhibition of PIK3CA/PIK3R1 at 10 uM; assay type: protein-complex assay
[36] = molecular target: Cyclin-dependent kinase 2/cyclin A (Homo sapiens) (UniProt P24941+P20248+P78396); assay: Inhibition of CDK2/Cyclin A at 10 uM; assay type: protein-complex assay
[37] = molecular target: Serine/threonine-protein kinase MARK2 (Homo sapiens) (UniProt Q7KZI7); assay: Inhibition of MARK2 at 10 uM
[38] = molecular target: Macrophage colony-stimulating factor 1 receptor (Homo sapiens) (UniProt P07333); assay: Inhibition of CSF1R at 10 uM
[39] = molecular target: T1, Mitogen-activated protein kinase 1; assay: Inhibition of ERK2 at 10 uM
[40] = molecular target: Serine/threonine-protein kinase PAK 4 (Homo sapiens) (UniProt O96013); assay: Inhibition of PAK4 at 10 uM
[41] = molecular target: Insulin receptor (Homo sapiens) (UniProt P06213); assay: Inhibition of INSR at 10 uM
[42] = molecular target: Protein-tyrosine kinase 2-beta (Homo sapiens) (UniProt Q14289); assay: Inhibition of PTK2B at 10 uM
[43] = molecular target: RAC-alpha serine/threonine-protein kinase (Homo sapiens) (UniProt P31749); assay: Inhibition of AKT1 at 10 uM
[44] = molecular target: Receptor-interacting serine/threonine-protein kinase 2 (Homo sapiens) (UniProt O43353); assay: Inhibition of RIPK2 at 10 uM
Receptor-interacting serine/threonine-protein kinase 2 (Homo sapiens), sequence (O43353 whole entry): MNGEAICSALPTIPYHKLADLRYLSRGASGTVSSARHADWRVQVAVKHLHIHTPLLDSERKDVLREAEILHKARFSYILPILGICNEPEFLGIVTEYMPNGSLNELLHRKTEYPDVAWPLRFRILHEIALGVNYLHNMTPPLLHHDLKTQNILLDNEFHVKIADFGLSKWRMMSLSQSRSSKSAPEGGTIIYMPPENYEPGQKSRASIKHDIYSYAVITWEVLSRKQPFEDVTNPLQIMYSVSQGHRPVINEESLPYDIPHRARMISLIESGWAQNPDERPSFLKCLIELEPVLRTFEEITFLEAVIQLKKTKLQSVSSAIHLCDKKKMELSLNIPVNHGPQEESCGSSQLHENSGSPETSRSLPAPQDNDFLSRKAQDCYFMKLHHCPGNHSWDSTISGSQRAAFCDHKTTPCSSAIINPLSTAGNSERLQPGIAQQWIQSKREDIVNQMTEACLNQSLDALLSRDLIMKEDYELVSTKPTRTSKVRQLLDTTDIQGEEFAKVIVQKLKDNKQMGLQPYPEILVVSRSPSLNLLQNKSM

[45] = molecular target: Protein kinase C beta type (Homo sapiens) (UniProt P05771); assay: Inhibition of PRKCB1 at 10 uM
[46] = molecular target: Receptor-type tyrosine-protein kinase FLT3 (Homo sapiens) (UniProt P36888); assay: Inhibition of FLT3 at 10 uM
[47] = molecular target: Serine/threonine-protein kinase PLK2 (Homo sapiens) (UniProt Q9NYY3); assay: Inhibition of PLK2 at 10 uM
[48] = molecular target: Serine/threonine-protein kinase PLK1 (Homo sapiens) (UniProt P53350); assay: Inhibition of PLK1 at 10 uM
[49] = molecular target: Cyclin-dependent kinase 1/cyclin B1 (Homo sapiens) (UniProt P06493+P14635); assay: Inhibition of CDK1/Cyclin B1 at 10 uM; assay type: protein-complex assay
[50] = molecular target: Tyrosine-protein kinase JAK1 (Homo sapiens) (UniProt P23458); assay: Inhibition of JAK1 at 10 uM
[51] = molecular target: Proto-oncogene tyrosine-protein kinase receptor Ret (Homo sapiens) (UniProt P07949); assay: Inhibition of RET at 10 uM

SMILES: O=C(CN1C(=O)CCc2ncccc21)Nc1scc(Br)c1-c1ncn[nH]1
- remaining at 0.5 h, 1 µM [1]: 55%
- half-life [2]: 2.5 min
- IC50 [3]: 9 nM
- F (Rattus norvegicus [4]): 91%
- remaining at 0.5 h, 1 µM [5]: 83%
- IC50 [6]: > 500 nM
- Papp A→B at 2 h, 5 µM [7]: 36.8 ×10⁻⁶ cm/s
- efflux ratio at 2 h, 5 µM (MDR1): 1.8
- remaining at 0.5 h, 1 µM [8]: 50%
- IC50 [9]: 32 nM
- IC50 [10]: > 50000 nM
- Kp [11]: 0.24
- AUC (Rattus norvegicus [12]): 2720 ng·h/mL
- AUC [13]: 35 ng·h/mL
- IC50 [14]: 14 nM

SMILES: N#Cc1csc(NC(=O)CN2C(=O)CCc3ccccc32)c1-c1ncn[nH]1
- remaining at 0.5 h, 1 µM [8]: 0%
- solubility at 1 h, 20000 µM [15]: 95 µM

SMILES: O=C(Cc1cccc2cnccc12)Nc1scc(Cl)c1-c1ncn[nH]1
- remaining at 0.5 h, 1 µM [8]: 9%
- Kp [11]: 0.4
- AUC [13]: 88 ng·h/mL
- solubility at 1 h, 20000 µM [15]: 25 µM

SMILES: O=C(Cn1c(=O)ccc2cc(F)c(F)cc21)Nc1scc(Br)c1-c1ncn[nH]1
- remaining at 0.5 h, 1 µM [1]: 14%
- half-life [2]: 2.3 min
- IC50 [3]: 3 nM
- F (Rattus norvegicus [4]): 40%
- remaining at 0.5 h, 1 µM [5]: 38%
- IC50 [6]: > 50000 nM
- Papp A→B at 2 h, 5 µM [7]: 8.31 ×10⁻⁶ cm/s
- efflux ratio at 2 h, 5 µM (MDR1): 0.68
- remaining at 0.5 h, 1 µM [8]: 9%
- IC50 [9]: 15 nM
- IC50 [10]: > 50000 nM
- Kp [11]: 1.4
- AUC (Rattus norvegicus [12]): 571 ng·h/mL
- AUC [13]: 160 ng·h/mL
- IC50 [14]: 5 nM

SMILES: O=C(Cn1c(=O)ccc2cc(C(F)(F)F)ccc21)Nc1scc(Br)c1-c1ncn[nH]1
- remaining at 0.5 h, 1 µM [1]: 58%
- inhibition [16]: 10%
- half-life [2]: 4.6 min
- inhibition [17]: 5%
- IC50 [3]: 2 nM
- inhibition [18]: 0%
- inhibition [19]: 11%
- F (Rattus norvegicus [4]): 34%
- inhibition [20]: 13%
- inhibition [21]: 10%
- remaining at 0.5 h, 1 µM [5]: 67%
- inhibition [22]: 5%
- IC50 [6]: > 50000 nM
- Papp A→B at 2 h, 5 µM [7]: 3.62 ×10⁻⁶ cm/s
- inhibition [23]: 11%
- inhibition [24]: 2%
- EC50 (Cortical neurone): 2900 nM
- efflux ratio at 2 h, 5 µM (MDR1): 0.61
- remaining at 0.5 h, 1 µM [8]: 35%
- IC50 [9]: 5 nM
- inhibition [25]: 0%
- IC50 [10]: > 50000 nM
- Kp [11]: 0.7
- inhibition [26]: -8%
- inhibition [27]: 4%
- inhibition [28]: 15%
- inhibition [29]: 0%
- inhibition [30]: -2%
- inhibition [31]: 8%
- AUC (Rattus norvegicus [12]): 1310 ng·h/mL
- inhibition [32]: 4%
- inhibition [33]: 96%
- AUC [13]: 235 ng·h/mL
- inhibition [34]: 5%
- inhibition [35]: 6%
- inhibition [36]: 2%
- inhibition [37]: 4%
- inhibition [38]: -2%
- inhibition [39]: -2%
- inhibition [40]: 3%
- inhibition [41]: -3%
- IC50 [14]: 9 nM
- inhibition [42]: -5%
- inhibition [43]: 2%
- inhibition [44]: -7%
- inhibition [45]: 4%
- inhibition [46]: 7%
- inhibition [47]: 10%
- inhibition [48]: 3%
- inhibition [49]: 1%
- inhibition [50]: 0%
- inhibition [51]: 4%
